As usually defined, the IC50 is the concentration that inhibits the measured activity by half. As a reminder, the AUC(0-t) is the area under the concentration-time curve up to a stated or last time point.

Data set [1] can be described thus: Inhibition of soybean LOX using arachidonic acid as substrate incubated for 5 mins. Set-up: species or system Glycine max. In short, it runs like this: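 Soybean lipoxygenase in assay buffer, compounds at 10⁻⁴–10⁻⁸ M from DMSO stocks, triplicate. Reaction started with arachidonic acid and shaken 5 min. Chromogen added, shaken 5 min more, absorbance read at 490 nm. Blanks were buffer + AA. % inhibition computed with chromogen extinction coefficient 9.47 mM⁻¹.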

For data set [2], the target named is T1, Prostaglandin G/H synthase 1 (Ovis aries, UniProt P05979).
T1 sequence (P05979 whole entry): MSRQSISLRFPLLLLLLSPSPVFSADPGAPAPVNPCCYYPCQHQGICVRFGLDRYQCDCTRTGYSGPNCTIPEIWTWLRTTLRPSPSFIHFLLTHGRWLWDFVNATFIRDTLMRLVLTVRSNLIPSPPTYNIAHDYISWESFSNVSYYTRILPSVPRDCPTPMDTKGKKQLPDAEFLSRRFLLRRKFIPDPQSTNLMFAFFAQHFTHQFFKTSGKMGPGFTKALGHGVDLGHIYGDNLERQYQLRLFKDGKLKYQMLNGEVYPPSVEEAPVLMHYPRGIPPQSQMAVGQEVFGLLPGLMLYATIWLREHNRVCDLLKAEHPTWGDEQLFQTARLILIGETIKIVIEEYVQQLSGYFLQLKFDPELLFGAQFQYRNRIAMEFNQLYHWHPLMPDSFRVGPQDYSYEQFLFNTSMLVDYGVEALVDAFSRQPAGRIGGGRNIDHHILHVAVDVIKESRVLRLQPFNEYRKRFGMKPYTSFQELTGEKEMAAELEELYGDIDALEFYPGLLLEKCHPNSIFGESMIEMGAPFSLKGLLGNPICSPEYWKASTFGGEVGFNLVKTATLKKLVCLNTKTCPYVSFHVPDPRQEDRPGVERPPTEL
Briefly: Inhibition of ovine COX-1 using arachidonic acid as substrate preincubated for 10 mins followed by substrate addition and measured after 2 mins by EIA. In short, it runs like this: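 COX-1 EIA run at 10⁻⁴–10⁻⁸ M in triplicate. Enzyme with heme in reaction buffer plus inhibitor, incubated 10 min at 37 °C. Boiled (3 min) enzyme served as background. Prostaglandin output quantified to give IC50.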

The subject of data set [3] is Mus musculus. Briefly: Antiinflammatory activity against Swiss albino mouse assessed as reduction in carragenan-induced paw edema at 5 mg/kg treated 30 mins prior to carrageenan challenge and measured upto 360 mins relative to control. The format is functional. Also on record: scale not given: the % may be the effect or the level left. The conditions noted are these: time 390 min, 6.5 h. In short, it runs like this: (§1)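 100 μL freshly prepared 1% carrageenan injected into the subplantar hind paw, with indomethacin (10 mg/kg) or test compound given 30 min before. Dose–response arm used 0.5, 2.5, 5, 10, 20 mg/kg. Six animals per group. Paw thickness (mm) read at 15, 30, 60, 120, 180, 240, 300, 360 min. Result expressed as % decrease versus control.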

In data set [4] the test system is Mus musculus. Briefly: Antiinflammatory activity against Swiss albino mouse assessed as reduction in carragenan-induced paw edema at 10 mg/kg treated 30 mins prior to carrageenan challenge and measured upto 360 mins relative to control. The settings on record: time 390 min, 6.5 h. Also on record: scale not given: the % may be the effect or the level left. The format is functional. The procedure, abridged:
as §1

The test system of data set [5] is Mus musculus. In words: Antiinflammatory activity against Swiss albino mouse assessed as reduction in carragenan-induced paw edema at 20 mg/kg treated 30 mins prior to carrageenan challenge and measured upto 360 mins relative to control. The conditions noted are these: time 390 min, 6.5 h. The format is functional. Also on record: scale not given: the % may be the effect or the level left. In short, it runs like this:
as §1

The nature of data set [6]: AUC (0 to t) in Swiss albino mouse at 10 mg/kg, ip measured upto 24 hrs by LC-MS analysis. The format is ADME, organism-based. Also on record: route intraperitoneal, dose 10 mg/kg, time <=24. The settings on record: in vivo. In short, it runs like this:
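Swiss albino mice (25−35 g), either sex, 10 groups of three. 10 mg/kg suspended in 0.1% CMC, given i.p. Ketamine anaesthesia (50 mg/kg i.p.). Jugular vein blood taken at 30, 45, 60 min and 2, 3, 4, 6, 8, 11, 24 h into heparinised tubes, triplicate samples per time point.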

The target of data set [7] is T2, Prostaglandin G/H synthase 1 (Ovis aries) (UniProt P05979).
T2 sequence (whole entry): T1 sequence (P05979 whole entry)
Briefly: Binding affinity to ovine COX-1 assessed as change in entropy by isothermal titration calorimetry. The procedure, abridged: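 ITC at 25 °C in 0.1 M Tris buffer. Ligand at 100 μM in DMSO:Tris (1:9) titrated from a syringe stirred at 500 rpm into enzyme in the sample cell, 120 s spacing. 40 × 1 μL injections, except COX-1 at 20 × 2 μL. Buffer-only control titrations were subtracted.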
(In general: ITC needs no label: the signal is the heat of the interaction.)

For data set [8], the target named is T3, Albumin (Homo sapiens, UniProt P02768). Briefly: Binding affinity to HSA assessed as association constant at equilibrium by isothermal titration calorimetry.
For data set [9], the target named is T3, Albumin. In words: Binding affinity to HSA assessed as change in enthalpy by isothermal titration calorimetry.
In data set [10] the target is T3, Albumin. Briefly: Binding affinity to HSA assessed as change in entropy by isothermal titration calorimetry. In short, it runs like this: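 Isothermal titration calorimetry at 25 °C. Ligand at 100 μM in DMSO:0.1 M Tris buffer (1:9), loaded in the syringe and stirred at 500 rpm. HSA (0.05 g per mL Tris buffer) placed in the sample cell. Forty 1 μL injections at 120 s intervals. Heats corrected with control titrations: ligand into buffer, and buffer into protein. Binding parameters fitted with a single-site model (Q = nΘMtΔHVo).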

Data set [11] relates to Mus musculus. In words: Analgesic activity in Swiss albino mouse assessed as inhibition of acetic acid-induced writhing at 5 mg/kg, ip preincubated for 30 mins with substance P followed by compound addition for 30 mins prior to acetic acid challenge and measured after 30 mins. The format is functional, organism-based. The conditions noted are these: time 60.0 min.
The subject of data set [12] is Mus musculus. In words: Sedative activity in Swiss albino mouse at 300 mg/kg, po after 1 hr. The format is ADME, organism-based. The settings on record: in vivo. The procedure, abridged: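 Acute oral toxicity in Swiss albino mice fasted 4 h, three per group, vehicle control group alongside. Single 300 mg/kg oral dose, continuous observation for 4 h, then periodic checks over 14 days.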

Data set [13] addresses T2, Prostaglandin G/H synthase 1 (Ovis aries).
Data set [14] relates to Glycine max.
Data set [15] concerns the target T4, Prostaglandin G/H synthase 2 (Homo sapiens) (UniProt P35354).
T4 sequence (whole entry): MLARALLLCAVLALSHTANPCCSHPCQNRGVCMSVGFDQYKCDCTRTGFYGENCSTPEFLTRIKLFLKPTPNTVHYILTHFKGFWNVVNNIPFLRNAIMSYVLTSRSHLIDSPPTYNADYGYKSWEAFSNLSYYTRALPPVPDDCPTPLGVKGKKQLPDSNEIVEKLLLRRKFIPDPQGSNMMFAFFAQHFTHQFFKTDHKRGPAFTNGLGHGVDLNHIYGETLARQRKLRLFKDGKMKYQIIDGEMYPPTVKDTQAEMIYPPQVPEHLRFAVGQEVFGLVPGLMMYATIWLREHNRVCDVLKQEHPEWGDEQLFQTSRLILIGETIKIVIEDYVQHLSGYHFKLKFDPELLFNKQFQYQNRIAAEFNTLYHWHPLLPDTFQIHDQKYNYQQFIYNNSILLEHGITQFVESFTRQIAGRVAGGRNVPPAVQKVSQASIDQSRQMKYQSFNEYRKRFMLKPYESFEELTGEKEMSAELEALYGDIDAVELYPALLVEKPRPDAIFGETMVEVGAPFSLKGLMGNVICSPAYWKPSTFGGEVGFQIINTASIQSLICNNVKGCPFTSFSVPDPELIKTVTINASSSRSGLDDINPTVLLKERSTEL

Each structure is given as a SMILES string. Calls of active or inactive are those of the source. The calls are words filed in the database; no cut-off is given here.

T3 sequence (P02768 whole entry): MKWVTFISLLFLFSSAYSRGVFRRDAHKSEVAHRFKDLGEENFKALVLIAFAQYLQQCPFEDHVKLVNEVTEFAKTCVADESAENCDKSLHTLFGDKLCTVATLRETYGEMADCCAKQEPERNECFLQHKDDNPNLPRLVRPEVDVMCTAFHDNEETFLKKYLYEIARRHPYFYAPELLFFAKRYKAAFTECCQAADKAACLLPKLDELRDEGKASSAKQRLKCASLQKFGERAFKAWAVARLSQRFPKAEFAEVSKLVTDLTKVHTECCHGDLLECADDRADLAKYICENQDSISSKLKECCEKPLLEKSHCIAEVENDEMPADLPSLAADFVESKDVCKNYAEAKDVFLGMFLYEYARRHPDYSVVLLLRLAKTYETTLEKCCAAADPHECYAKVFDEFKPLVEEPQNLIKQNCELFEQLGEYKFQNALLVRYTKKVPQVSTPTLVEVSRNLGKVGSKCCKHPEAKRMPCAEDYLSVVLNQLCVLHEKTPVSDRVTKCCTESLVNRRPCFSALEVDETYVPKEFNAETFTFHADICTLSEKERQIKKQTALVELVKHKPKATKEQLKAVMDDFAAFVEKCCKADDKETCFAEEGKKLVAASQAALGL

In the case of `O=C(O)Cn1nncc1CO[C@@H](C(=O)O)[C@@H](OCc1cnnn1CC(=O)O)C(=O)O`, the IC50 in data set [1] worked out at 7 nM; in data set [2], 300 nM. For the same compound, the Activity was 32.6% in [3], 36.5% in [4], 38.5% in [5] and “Toxic” in data set [12]. This compound also yielded an AUC(0-t) at 24 h in data set [6] of 241 µg·h/mL. The results for the TdeltaS in data set [7], in data set [10] and in data set [15] were -595 kcal/mol, -258 kcal/mol and -2.57 kcal/mol, respectively. The Ka in data set [8] was found to be 11800 M⁻¹. Moreover, the results for the deltaH in [9], in data set [13] and in data set [14] were -264 kcal/mol, -600 kcal/mol and -9.99 kcal/mol, respectively. For the same compound, the outcome in data set [11] was inactive.

These data come from ChEMBL document CHEMBL5032505, “Design, Synthesis, and Activity Evaluation of Stereoconfigured Tartarate Derivatives as Potential Anti-inflammatory Agents In Vitro and In Vivo” (J Med Chem, 2021).
